Measurements from different studies.
Compare with care: the assays were run in different laboratories.
Target: Tyrosine-protein kinase ZAP-70 (ZAP70, Homo sapiens, UniProt P43403)
Sequence (P43403 1-619, as in one of the studies): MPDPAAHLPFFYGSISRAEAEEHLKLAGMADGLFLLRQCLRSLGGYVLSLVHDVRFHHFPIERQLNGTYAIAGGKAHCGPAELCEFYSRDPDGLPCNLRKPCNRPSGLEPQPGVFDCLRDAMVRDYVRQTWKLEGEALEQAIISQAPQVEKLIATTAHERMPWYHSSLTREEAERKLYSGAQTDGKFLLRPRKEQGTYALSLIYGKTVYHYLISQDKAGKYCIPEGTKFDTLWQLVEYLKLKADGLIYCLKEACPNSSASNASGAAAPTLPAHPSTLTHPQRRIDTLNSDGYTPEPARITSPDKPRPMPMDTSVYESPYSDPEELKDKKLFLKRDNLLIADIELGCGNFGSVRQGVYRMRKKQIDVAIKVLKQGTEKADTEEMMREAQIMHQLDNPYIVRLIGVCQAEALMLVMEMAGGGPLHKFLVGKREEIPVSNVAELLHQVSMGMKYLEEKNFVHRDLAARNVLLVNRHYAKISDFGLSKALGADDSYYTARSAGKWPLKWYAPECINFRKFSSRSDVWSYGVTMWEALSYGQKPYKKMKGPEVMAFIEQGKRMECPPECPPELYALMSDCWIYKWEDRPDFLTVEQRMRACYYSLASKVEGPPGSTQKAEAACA

Compound	effect on	action	technique	tested at	endpoint	value
CCN(CC)CCNC(=O)c1c(C)[nH]c(/C=C2\C(=O)Nc3ccc(F)cc32)c1C	enzyme activity	inhibitor		1 µM	remaining activity	110%
COc1cc(/C=C/C(=O)CC(=O)/C=C/c2ccc(O)c(OC)c2)ccc1O	enzyme activity	inhibitor		1 µM	activity vs control	108%
COc1cc2ncnc(Nc3ccc(Oc4ccccc4)cc3C)c2cc1OC	enzyme activity	inhibitor		1 µM	inhibition	0%
CC(C)(C)c1nc(-c2cccc(NS(=O)(=O)c3c(F)cccc3F)c2F)c(-c2ccnc(N)n2)s1	enzyme activity	inhibitor	radiometric	1 µM	remaining activity	92%
O=C(O)c1cc(-c2ccc(C3CCNCC3)cc2)c2ccc(-c3ccc(C(F)(F)F)cc3)cc2c1	cell-free assay		competition with immobilised ligand	1 µM	remaining binding	100%
CCCS(=O)(=O)Nc1ccc(F)c(C(=O)c2c[nH]c3ncc(-c4ccc(Cl)cc4)cc23)c1F	enzyme activity	inhibitor		1 µM	inhibition	< 10%
COc1cc2ncnc(Nc3ccc(F)c(Cl)c3)c2cc1OCCCN1CCOCC1	cell-free assay			0.5 µM	remaining signal	96.5%
O=C(Nc1cnn(-c2csc(C(=O)NC3COC3)c2)c1)Nc1c(F)cccc1Cl	enzyme activity	inhibitor		5 µM	remaining activity	104%
COc1cc(Cl)c(C(=O)N[C@@H](CN[C@H]2CC[C@@H](N)CC2)Cc2ccc(C#N)cc2)cc1-c1ccc(CN[C@H](C)c2ccc(C)cc2)o1	enzyme activity	inhibitor		1 µM	remaining activity	93%
COCCOc1nc(-c2ccc(Cl)nc2)nc2c1CN(C(=O)c1ncn3ccccc13)CC2	cell-free assay		competition with immobilised ligand	0.1 µM	remaining binding	95%
CS(=O)(=O)Nc1cccc(-c2csc(NC(=O)CSc3nc4nccnc4c(=O)n3CCc3ccccc3)n2)c1	enzyme activity	inhibitor		10 µM	inhibition	9%
COc1cc(-c2cn(C3CCc4ccccc4N(CC(F)(F)F)C3=O)nn2)ccc1-n1ccc(C)n1 (stereo not shown)	cell-free assay		competition with immobilised ligand	1 µM	remaining binding	82%
Nc1ncnc2occ(-c3ccc(NC(=O)Nc4cc(C(F)(F)F)ccc4F)cc3)c12	cell-free assay	inhibitor		20 µM	remaining signal	2.4%
FC(F)(F)Oc1cccc(-c2cnc3ccc(-c4ccncc4)nn23)c1	enzyme activity	inhibitor	radiometric	1 µM	activity vs control	116%
O=C(NS(=O)(=O)c1ccc(NCC2CCOCC2)c([N+](=O)[O-])c1)c1ccc(N2CCN(Cc3ccc(C(F)(F)F)cc3-c3ccc(Cl)cc3)CC2)cc1Oc1cnc2[nH]ccc2c1	cell-free assay		competition with immobilised ligand	1 µM	remaining binding	82%
CNC(=O)c1cc(Oc2ccc(NC(=O)Nc3ccc(Cl)c(C(F)(F)F)c3)cc2)ccn1	enzyme activity	inhibitor		0.3 µM	inhibition	-1%

Compound	effect on	action	technique	tested at	endpoint	value
O=C(Nc1cnn(-c2csc(C(=O)NC3COC3)c2)c1)Nc1ccccc1Cl	enzyme activity	inhibitor		5 µM	remaining activity	102%
C[C@H](c1ccc(F)cc1)N(Cc1cccc(C(=O)O)c1)C(=O)c1cnc2ccccc2c1	cell-free assay		competition with immobilised ligand	1 µM	remaining binding	96%
Cc1ccc(C(=O)NCc2ccsc2)cc1C#Cc1cn(C(C)C)c2ncnc(N)c12	enzyme activity	inhibitor		1 µM	activity vs control	89%
CCN(CC)CCNC(=O)c1c(C)[nH]c(/C=C2\C(=O)Nc3ccc(F)cc32)c1C	enzyme activity	inhibitor		10 µM	inhibition	11%
Cc1[nH]c(/C=C2\C(=O)Nc3ccc(F)cc32)c(C)c1C(=O)N[C@H]1CCN(C(=O)N(C)C)C1	enzyme activity	inhibitor		1 µM	remaining activity	116%
Cc1c(NC(=O)c2cc(C(N)=O)nc3cc(F)ccc23)c(C(F)(F)F)nn1Cc1ccc(C(C)(C)C)cc1	cell-free assay		competition with immobilised ligand	1 µM	remaining binding	100%
N#CCCc1ccc2c(c1)-c1[nH]c3ccc([N+](=O)[O-])cc3c1CC(=O)N2	cell-free assay			0.5 µM	remaining signal	106%
CN1CC(Oc2cnc(C#N)cc2-c2ccn3nc(NC(=O)C4CC4)cc3c2)C1	enzyme activity	inhibitor		1 µM	inhibition	8%
CCCOc1ccc(OC)c(F)c1C(=O)c1ccc(C(=O)N[C@@H]2CNC[C@H]2NC(=O)c2ccc3[nH]ncc3c2)cc1	enzyme activity	inhibitor		10 µM	remaining activity	90%
COc1cc(Nc2cnc(C#N)c(O[C@H](C)CN(C)C)n2)ncc1-c1cnn(C)c1	enzyme activity	inhibitor	radiometric	1 µM	remaining activity	104%
Cc1ccc(Nc2nccc(N(C)c3ccc4c(C)n(C)nc4c3)n2)cc1S(N)(=O)=O	enzyme activity	inhibitor		0.5 µM	remaining activity	92.6%
Cc1cc(C)c(-n2ccn3nc(-c4cccnc4)cc23)cc1NC(=O)c1cc(C#N)cc(S(F)(F)(F)(F)F)c1	cell-free assay		competition with immobilised ligand	0.1 µM	remaining binding	79.9%
CNCc1ccc(-c2cc(-c3nc(-c4ccc(S(=O)(=O)C(C)C)cc4)cnc3N)on2)cc1	enzyme activity	inhibitor		2 µM	inhibition	0%
O=C(Nc1ccc(Oc2ccc(F)cc2)cc1)N1CCc2ncccc2[C@H]1c1ccc(F)cc1	cell-free assay		competition with immobilised ligand	1 µM	remaining binding	91%
c1nc2c(Nc3ccc4c(c3)OCCO4)nc(Nc3ccc4c(c3)OCCO4)nc2[nH]1	enzyme activity	inhibitor		10 µM	activity vs control	62%
